# SENP6 block – SENP6 protease inhibition; Q9GZR1; Recombinant SENP6 catalytic domain, aminoluciferin luminescence; inhibition, % at 10 µM; hit rate 1.8% among 330,000; AID 2599;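 active = inhibition above about 50% at the single tested dose, limit read from the data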;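 note: plate controls were DMSO wells with enzyme for no effect and DMSO wells lacking enzyme for full effect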
# Target sequence (Q9GZR1 628-1112 limits assumed): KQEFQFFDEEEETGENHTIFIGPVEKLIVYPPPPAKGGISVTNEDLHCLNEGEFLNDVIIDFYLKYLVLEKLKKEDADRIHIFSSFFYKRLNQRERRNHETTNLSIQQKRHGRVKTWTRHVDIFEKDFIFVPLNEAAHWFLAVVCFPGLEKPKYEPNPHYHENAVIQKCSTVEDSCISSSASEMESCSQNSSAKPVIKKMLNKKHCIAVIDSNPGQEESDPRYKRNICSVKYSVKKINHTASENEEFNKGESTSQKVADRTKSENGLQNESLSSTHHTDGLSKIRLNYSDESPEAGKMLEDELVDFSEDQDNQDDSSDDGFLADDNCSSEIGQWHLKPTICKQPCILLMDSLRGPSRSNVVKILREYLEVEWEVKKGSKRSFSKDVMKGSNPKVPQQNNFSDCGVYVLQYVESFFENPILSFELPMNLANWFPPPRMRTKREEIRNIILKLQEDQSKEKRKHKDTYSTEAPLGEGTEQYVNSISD
# SENP8 block-1 – inhibitors of human SENP8 protease; inhibition, % at 10 µM; hit rate 1.2% among 330,000; purified SENP8, Z-RLRGG-aminoluciferin cleavage, luminescence; Q96LD8; in the data active = inhibition above about 50%
# NRP1-CendR mod – NRP-1/CendR interaction modulation; O14786; FAM-RPARPAR peptide binding to NRP-1, fluorescence polarization; hit rate 0.85% among 360,000; inhibition, % at 25 µM; AID 602438;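 active = inhibition or corrected inhibition above about 18%, plus a signal ratio from 0.5 to 1.5, limit read from the data, passing the limit was not always enough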
# SENP1 FRET inh – blocks the human SENP1 SUMO protease catalytic domain | Q9P0U3 | recombinant SENP1 catalytic domain, CyPet-SUMO1-YPet FRET cleavage | inhibition, % at 10 µM | hit rate 0.21% among 360,000 | AID 624204;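 active = inhibition at least 30% at 10 µM, raw YFP signal under a set limit, fluorescence ratio 0.5 to 1.5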;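 note: 0% = enzyme with DMSO and 100% = no enzyme wells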
#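 Controls: no-enzyme wells low, DMSO-plus-enzyme wells high control. Test system: human recombinant His6-tagged SENP1 catalytic domain enzyme. Reagent: SFCypet-SUMO1-SFYpet FRET protein substrate, 25 nM final. Doses: one dose per compound, 10 µM, 0.5% DMSO. Detection: FRET, CFP and YFP emission. Timing: 50 min reaction at room temperature.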
# SENP8 block-2 – blocks human SENP8 cleavage of Nedd8 substrate; Q96LD8; AID 602440; recombinant SENP8, Nedd8 substrate fluorescence; inhibition, % at 20 µM; hit rate 0.64% among 360,000; in the data active = inhibition mostly above about 40%, no sharp cut-off; inactive = mostly below about 27%
# SENP7 block – inhibitors of human SENP7 protease; Q9BQF6; recombinant SENP7, Z-RLRGG-aminoluciferin luminescence, 40 min; inhibition, % at 5 µM; hit rate 1.5% among 330,000;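 active = inhibition above about 50% at the single test dose, limit read from the data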;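 note: plate controls were DMSO with enzyme for no effect and no enzyme buffer wells for full effect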
# Active calls of the source: *; . = no result given. A selection: hits, their analogues and other compounds. The true share with any hit is near 3.3%.
SMILES,SENP6 block,SENP8 block-1,NRP1-CendR mod,SENP1 FRET inh,SENP8 block-2,SENP7 block
COc1ccc(C(C)=O)cc1COC(=O)CCNS(=O)(=O)c1ccc(C(C)=O)cc1,12,2,44*,1,5,-6
COc1ccc(CNC(=O)CSc2nc3ccc(C)cc3[nH]2)cc1,6,0,4,-1,14,3
CCOC(=O)c1ccc(NC(=O)N2CCc3ccccc3C2)cc1,10,13,2,0,-2,5
O=C(Nc1cc(S(=O)(=O)Nc2ccc(Cl)cc2)ccc1O)c1ccc(S(=O)(=O)N2CCCCCC2)cc1,-10,1,1,3,-6,2
CC[C@@H](C)[C@@H](C(=O)N1CCN(C(=O)OC(C)(C)C)CC1)n1cc(CCCN=C(NC(=O)OC(C)(C)C)NC(=O)OC(C)(C)C)nn1,1,-1,26*,0,11,-3
O=C(C[C@H]1C=C[C@@H](NS(=O)(=O)c2ccccc2)[C@@H](CO)O1)NCc1ccc(Cl)c(Cl)c1,.,.,-3,1,23,.
CCCCCOc1ccc(/C=C/c2c([N+](=O)[O-])c(=O)n(C)c(=O)n2C)cc1,-8,5,-3,1,24,-5
COC(=O)C[C@H]1C=C[C@@H](NC(=O)Nc2c(C)noc2C)[C@@H](CO)O1,.,.,8,4,20,.
Cc1ccc(C(=O)N2CCN(c3ccc(C(F)(F)F)cn3)CC2)c(C)c1,10,-2,38*,-1,-7,7
COc1ccc(/C=C2/C(=O)N(c3ccccc3)N=C2C)cc1OC,13,2,11,3,75*,30
COc1ccc(-c2coc3cc(OC)cc(O)c3c2=O)cc1,30,-11,5,4,16,63*
CCc1ccccc1NC(=O)CN(C)C(=O)c1cccc(S(=O)(=O)N2CCCCCC2)c1,-5,4,4,2,2,-4
COC(=O)[C@@]12C[C@@H](CC(=O)NCC34CC5CC(CC(C5)C3)C4)C(=O)N(Cc3ccccc3)C1=CCC(C)(C)C2,.,.,5,2,21,.
COc1cccc(-c2nnc(N)o2)c1,-34,-4,0,0,6,-7
COc1ccc(-c2oc3ccc(-c4ccc5c(c4)OCO5)cc3c2-c2ccc(OC)nc2)cc1,0,3,27*,1,-494,3
CC1=NN(c2ccccc2)C(=O)/C1=C\c1cc(C)n(C)c1C,15,3,15,5,44*,-2
O=C(O)c1ccccc1NS(=O)(=O)c1ccc(NN=Cc2ccc(F)cc2)c([N+](=O)[O-])c1,33,8,-16,3,29,3
O=C(CCN1CCOCC1)NNC(=O)c1ccc([N+](=O)[O-])cc1[N+](=O)[O-],0,-7,5,1,28,1
Cn1c(Cl)nc2ccccc21,4,2,9,2,35,-4
COc1cc(C(=O)n2nc(C)cc2C)ccc1O,-18,-14,33*,-1,-7,-11
Cc1cccc(C)c1NC(=O)C(C1CC1)n1c(-c2ccc(=O)[nH]c2)nc2ccccc21 (stereo unspecified),.,.,1,1,-11,.
COC(=O)CCCn1cc(CN2CC(N3CCN(C4CCN(C)CC4)CC3)CS2(=O)=O)nn1 (stereo unspecified),.,.,6,-5,14,.
CCOC(=O)C1=C[C@@H](C(C)(C)C)N(S(=O)(=O)c2ccc(C)cc2)[C@H]1c1ccc(F)cc1,.,.,6,3,10,.
COc1ccc(OC)c(NC(=O)COC(=O)c2n[nH]c3ccccc23)c1,4,4,-3,5,5,0
Cc1cc(=O)[nH]c(Nc2ccc(Cl)cc2)n1,-6,-3,22*,2,9,-7
SMILES,SENP6 block,SENP8 block-1,NRP1-CendR mod,SENP1 FRET inh,SENP8 block-2,SENP7 block
CCOC(=O)C1CCN(S(=O)(=O)c2ccc3c(c2)CCN3C(C)=O)CC1,-10,1,9,-1,9,7
O=C(O)c1ccc(C=NN2CCCCCC2)cc1,.,.,-6,-1,14,.
O=c1c2[nH]c3ccc(F)cc3c2ncn1CCCN1CCOCC1,-22,-15,47*,1,-65,-7
Cc1cccc2cc3c(N)c(C(=O)Nc4ccc(N5CCOCC5)cc4)sc3nc12,-13,4,-32,65*,27,1
Cn1c(CNC(=O)c2ccccc2F)nnc1SCC(=O)c1ccccc1,1,-8,27*,1,7,-5
O=C1C2C3C=CC(CC3)C2C(=O)N1/N=C/c1ccc(O)c(O)c1 (stereo unspecified),-8,-11,-11,-1,22,4
CCN(C(=O)COc1ccc(C(C)=O)cc1)c1cccc2ccccc12,-9,-10,36*,1,10,-9
CCOC(=O)c1c(N)n(C2CC(C)(C)NC(C)(C)C2)c2nc3ccccc3nc12,-2,-2,4,-111,-293,-5
Cn1c(=O)c2[nH]c(NCCCN3CCOCC3)nc2n(C)c1=O,-9,2,22*,-1,21,-1
COCCNC(=O)C1(C)CCN(C(=O)c2cccc(C)c2C)C1 (stereo unspecified),.,.,-11,6,11,.
CCN(C[C@H]1N[C@@](CC)(C(=O)OC)[C@H]2C(=O)N(C)C(=O)[C@@H]12)S(=O)(=O)c1ccc(OC)cc1,-21,-12,28*,0,-8,-10
N/C(=N\OC(=O)c1ccc2ccccc2c1)c1cccc([N+](=O)[O-])c1,1,-13,-1,4,7,16
O=C1c2cccc(NCCCNCCO)c2C(=O)c2cccc(NCCCNCCO)c21,.,.,1,0,57*,.
Cn1c2ccccc2c(=O)c2cc(C#CC3=CCCCC3)ccc21,39,28,-41,-28,-498,0
CCOC(=O)c1cccc(NC(=O)c2ccccc2C)c1,-9,-6,4,1,-6,8
NS(=O)(=O)c1ccc(N/N=C/c2ccc(O)cc2O)c([N+](=O)[O-])c1,3,3,16,6,54*,3
CCOc1ccc(N=Nc2c(=O)[nH]n3c(C)cc(C)nc23)cc1,-3,-7,-45,8,53*,-14
CN(C)c1ccc(C(=O)c2ccccc2)cc1,21,9,-8,3,-28,10
C#CCOCCOCCOCCNc1nc(N2CCN(C(=O)CCCCCCCCCCNC(=O)[C@H](CO)n3cc(CCCSC)nn3)CC2)nc(N2CCN(C(=O)CCCCCCCCCCNC(=O)[C@H](CCCN=C(N)N)n3cc(C[C@@H](C)CC)nn3)CC2)n1,-61,-8,25*,0,17,1
Cc1ccc(S(=O)(=O)N2[C@@H](Cc3ccccc3)CO[C@H]2CC(=O)c2cccc3ccccc23)cc1,.,.,3,3,23,.
CC(=O)Nc1ccc(C(=O)N2CCCC(c3cc(C(=O)NCc4ccccc4)no3)C2)cc1 (stereo unspecified),.,.,-6,2,8,.
COc1ccccc1NC(=O)C(Sc1ccccc1)c1ccccc1 (stereo unspecified),-5,-3,-6,5,19,3

# Compound activity as filed in PubChem BioAssay.
